Measurements as given in the array DNA melting data of Ke et al. (doi:10.1101/2024.01.08.574731).

Legend:
[1] = melting temperature; fluorescence melt of hairpins on a sequencing array, two-state fit, raised by 9.35 °C to match UV melts; details: sodium 0.088 M
Outline: (§1)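 In 50 mM Na-HEPES pH 8.0 containing 25 mM NaCl, hairpins from the library on a sequenced MiSeq flow cell were imaged for Cy3 fluorescence at 2.5 °C steps up to 60 °C, with Cy3 and quencher oligos annealed. After normalisation to pre-quench Cy3 and to control constructs, two-state fits with bootstrapping gave melting temperature and folding enthalpy. Four replicates were combined by inverse-variance weighting, and fitted temperatures were shifted up by 9.35 °C to match UV melts.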

[2] = folding enthalpy; higher = less favourable; fluorescence melt of hairpins on a sequencing array, two-state fit; details: sodium 0.088 M
Outline: as §1

Question: Which Tm [1] does the source give for GGAGGAGGAAACTCTTCC (((.(((....))).))) here?
Answer: 42.2 °C

Question: What about the folding enthalpy [2] of the same sequence?
Answer: -29.1 kcal/mol

Question: With GGAGGATCGAAAGATTCC (((..(((....)))))) as the sequence, how does the Tm [1] read?
Answer: 28.4 °C

Question: What about the folding enthalpy [2] of the same sequence?
Answer: -19.1 kcal/mol

Question: With GGAGGCCGAAAGGCTCC (((.(((....)))))) as the sequence, how does the Tm [1] read?
Answer: 57.2 °C

Question: What about the folding enthalpy [2] of the same sequence?
Answer: -21.1 kcal/mol

Question: What does the source list for GGAGGCGAAAGCCACTCC ((((((....)))..)))?
Answer: Tm [1]: 42.6 °C; folding enthalpy [2]: -12.1 kcal/mol

Question: For GGAGGCGAAAGCCATTCC ((((((....)))..))), which Tm [1] is on record?
Answer: 34.7 °C

Question: What about the folding enthalpy [2] of the same sequence?
Answer: -7.5 kcal/mol

Question: Which Tm [1] does the source give for GGAGGCGAAAGCCCCTCC ((((((....)))..))) here?
Answer: 59.1 °C

Question: And the folding enthalpy [2]?
Answer: -12.6 kcal/mol

Question: With GGAGGCGAAAGCCGTTCC ((((((....)))..))) as the sequence, how does the Tm [1] read?
Answer: 41.6 °C

Question: And the folding enthalpy [2]?
Answer: -8.29 kcal/mol

Question: Which Tm [1] does the source give for GGAGGCGAAAGCCTATCC ((((((....)))..))) here?
Answer: 40.8 °C

Question: What about the folding enthalpy [2] of the same sequence?
Answer: -9.28 kcal/mol

Question: Which Tm [1] does the source give for GGAGGCTCGAAAGAGTCC (((..(((....)))))) here?
Answer: 35.8 °C

Question: What about the folding enthalpy [2] of the same sequence?
Answer: -14.4 kcal/mol

Question: What does the source list for GGAGGGGGAAACCCCCCC ((.((((....)))).))?
Answer: Tm [1]: 50.9 °C; folding enthalpy [2]: -14.9 kcal/mol

Question: For GGAGGGGGAAACCTCTCC ((((.((....)).)))), which Tm [1] is on record?
Answer: 51.3 °C

Question: And the folding enthalpy [2]?
Answer: -35.8 kcal/mol

Question: Which Tm [1] does the source give for GGAGGTCCGAAAGGATCC (((..(((....)))))) here?
Answer: 38.3 °C

Question: And the folding enthalpy [2]?
Answer: -12 kcal/mol

Question: For GGAGGTGCGAAAGCATCC (((..(((....)))))), which Tm [1] is on record?
Answer: 39.3 °C

Question: What about the folding enthalpy [2] of the same sequence?
Answer: -11.6 kcal/mol

Question: With GGAGTACCGAAAGGTTCC (((..(((....)))))) as the sequence, how does the Tm [1] read?
Answer: 36.3 °C

Question: And the folding enthalpy [2]?
Answer: -15 kcal/mol

Question: For GGAGTACGAAAGTAATCC (((.(((....))).))), which Tm [1] is on record?
Answer: 51.4 °C

Question: What about the folding enthalpy [2] of the same sequence?
Answer: -31 kcal/mol

Question: For GGAGTAGCGAAAGCTTCC (((..(((....)))))), which Tm [1] is on record?
Answer: 38.2 °C

Question: And the folding enthalpy [2]?
Answer: -16.1 kcal/mol

Question: Which Tm [1] does the source give for GGAGTAGGAAACTATTCC (((.(((....))).))) here?
Answer: 37.5 °C

Question: And the folding enthalpy [2]?
Answer: -21.4 kcal/mol

Question: With GGAGTAGGAAACTGCTTC (.((.((....)).)).) as the sequence, how does the Tm [1] read?
Answer: 41.4 °C

Question: And the folding enthalpy [2]?
Answer: -32.7 kcal/mol

Question: For GGAGTCACGAAAGTGTCC (((..(((....)))))), which Tm [1] is on record?
Answer: 32.1 °C

Question: And the folding enthalpy [2]?
Answer: -13.7 kcal/mol

Question: For GGAGTCGAAAGACAGTCC ((((((....)))..))), which Tm [1] is on record?
Answer: 31.5 °C

Question: What about the folding enthalpy [2] of the same sequence?
Answer: -14.3 kcal/mol

Question: For GGAGTCGAAAGACCATCC ((((((....)))..))), which Tm [1] is on record?
Answer: 29.5 °C

Question: And the folding enthalpy [2]?
Answer: -11.2 kcal/mol

Question: Which results are given for GGAGTCGAAAGACCGTCC ((((((....)))..)))?
Answer: Tm [1]: 32.2 °C; folding enthalpy [2]: -12.7 kcal/mol

Question: Which Tm [1] does the source give for GGAGTCGAAAGACGCTCC ((((((....)))..))) here?
Answer: 42.3 °C

Question: What about the folding enthalpy [2] of the same sequence?
Answer: -12.6 kcal/mol

Question: Which results are given for GGAGTCGAAAGACGTTCC ((((((....)))..)))?
Answer: Tm [1]: 37.6 °C; folding enthalpy [2]: -11.3 kcal/mol

Question: With GGAGTCGAAAGACTCTCC ((((((....)))..))) as the sequence, how does the Tm [1] read?
Answer: 51.6 °C

Question: And the folding enthalpy [2]?
Answer: -10.2 kcal/mol

Question: With GGAGTGCGAAAGCAGTCC (((.(((....))).))) as the sequence, how does the Tm [1] read?
Answer: 65.8 °C

Question: What about the folding enthalpy [2] of the same sequence?
Answer: -30.1 kcal/mol

Question: What does the source list for GGAGTGGAAACACTCC ((((((....))))))?
Answer: Tm [1]: 63.2 °C; folding enthalpy [2]: -33 kcal/mol

Question: For GGAGTGGGAAACCGCTTC (.((.((....)).)).), which Tm [1] is on record?
Answer: 38 °C

Question: And the folding enthalpy [2]?
Answer: -25.7 kcal/mol

Question: Which results are given for GGAGTTCGAAAGAAGTCC (((.(((....))).)))?
Answer: Tm [1]: 54.1 °C; folding enthalpy [2]: -41.3 kcal/mol

Question: With GGAGTTGGAAACAACCCC ((.((((....)))).)) as the sequence, how does the Tm [1] read?
Answer: 43.5 °C

Question: What about the folding enthalpy [2] of the same sequence?
Answer: -22.8 kcal/mol

Question: Which results are given for GGAGTTGGAAACGACTCC (((((.(....).)))))?
Answer: Tm [1]: 54.9 °C; folding enthalpy [2]: -23.2 kcal/mol

Question: For GGAGTTGGAAACGACTTC (.(((.(....).))).), which Tm [1] is on record?
Answer: 59.7 °C

Question: What about the folding enthalpy [2] of the same sequence?
Answer: -35.4 kcal/mol

Question: Which results are given for GGATAACGAAAGTTTTCC (((.(((....))).)))?
Answer: Tm [1]: 43.7 °C; folding enthalpy [2]: -27.6 kcal/mol

Question: Which Tm [1] does the source give for GGATAAGCGAAAGCTTCC (((..(((....)))))) here?
Answer: 35.5 °C

Question: And the folding enthalpy [2]?
Answer: -12.4 kcal/mol

Question: Which Tm [1] does the source give for GGATACCGAAAGGTTCC (((.(((....)))))) here?
Answer: 49.3 °C

Question: And the folding enthalpy [2]?
Answer: -25.6 kcal/mol

Question: For GGATACGAAAGTACATCC ((((((....)))..))), which Tm [1] is on record?
Answer: 34.5 °C

Question: What about the folding enthalpy [2] of the same sequence?
Answer: -17.1 kcal/mol

Question: For GGATACGAAAGTACTCC ((((((....))).))), which Tm [1] is on record?
Answer: 37.9 °C

Question: And the folding enthalpy [2]?
Answer: -22.9 kcal/mol

Question: Which Tm [1] does the source give for GGATACGAAAGTACTTCC ((((((....)))..))) here?
Answer: 34.8 °C

Question: What about the folding enthalpy [2] of the same sequence?
Answer: -17.1 kcal/mol

Question: With GGATACGAAAGTAGTCC ((((((....))).))) as the sequence, how does the Tm [1] read?
Answer: 40.4 °C

Question: And the folding enthalpy [2]?
Answer: -20.6 kcal/mol

Question: For GGATACGAAAGTATTTCC ((((((....)))..))), which Tm [1] is on record?
Answer: 28.1 °C

Question: And the folding enthalpy [2]?
Answer: -24.9 kcal/mol

Question: Which results are given for GGATACGGAAACGTGTTC (.(.(((....))).).)?
Answer: Tm [1]: 32.2 °C; folding enthalpy [2]: -18.8 kcal/mol

Question: For GGATAGCCGAAAGGCTCC (((..(((....)))))), which Tm [1] is on record?
Answer: 38.1 °C

Question: And the folding enthalpy [2]?
Answer: -9.11 kcal/mol

Question: Which results are given for GGATAGCGAAAGCTTTCC (((.(((....))).)))?
Answer: Tm [1]: 49.3 °C; folding enthalpy [2]: -29.7 kcal/mol

Question: For GGATAGGGAAACCCATCC ((((.((....)).)))), which Tm [1] is on record?
Answer: 39.8 °C

Question: And the folding enthalpy [2]?
Answer: -29.4 kcal/mol

Question: Which Tm [1] does the source give for GGATAGGGAAACTTATCC (((((.(....).))))) here?
Answer: 35.7 °C

Question: What about the folding enthalpy [2] of the same sequence?
Answer: -30.3 kcal/mol
